Laboratory results reported in ChEMBL document CHEMBL5042485 (J Med Chem, 2022).
One block for each compound: values may come before it. Activity calls are given as the source filed them. The calls are words filed in the database; no cut-off is given here.

Key:
[1] = Unbound clearance in CD-1 mouse at 1 mg/kg, iv measured upto 24 hrs by LC-MS/MS analysis; type: ADME, organism-based; settings: in vivo
Method in brief: (§1)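 Male CD1 mice, three per group, dosed by tail-vein injection (1 mg/kg) or oral gavage (5 mg/kg). Saphenous blood was drawn at 0.25–24 h and plasma analysed by LC–MS/MS.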

[2] = Apparent permeability across apical to basolateral side in MDCK cells; type: ADME, cell-based, Canis lupus familiaris; settings: dog
[3] = Metabolic stability in mouse liver microsomes assessed as intrinsic clearance; type: ADME, Microsome; settings: read-out: CLH
[4] = Lipophilicity, log D of compound; type: physicochemical; settings: octanol/water
[5] = target: Cyclin-dependent kinase 2/cyclin E1 (Homo sapiens, UniProt P24941); assay: Inhibition of CDK2/cyclin E1 (unknown origin) using 5-FAM-labeled peptide as substrate in presence of ATP by mobility shift assay; type: protein-complex assay
Method in brief: (§2)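 Conditions by kinase: CDK2/cyclin E1 0.5 nM with 100 μM ATP; CDK9/cyclin T1 8 nM with 30 μM ATP; CDK12/cyclin K 50 nM with 30 μM ATP.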

[6] = system: HCC70; assay: Antiproliferative activity against human HCC70 cells incubated for 72 hrs by Celltiter-glo assay; type: functional, cell-based; settings: HCC70, 72 h
Method in brief: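 HCC70 cells in log growth plated the day before, then incubated with compound for 72 h at ten concentrations from 4 to 0.000126 μM, duplicates per dose. Read-out was CellTiter-Glo 2.0 viability. Inhibition was calculated against the averaged DMSO signal on the same plate.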

[7] = target: Cyclin-dependent kinase 7/ cyclin H (Homo sapiens, UniProt P50613); assay: Binding affinity to full length CDK7 (1 to 346 residues) /N-terminal TEV cleavable 6His tagged full length cyclinH (1 to 323 residues) (unknown origin) expressed in baculovirus infected Sf9 cells by Surface plasmon resonance assay
Chain of Cyclin-dependent kinase 7/ cyclin H (P51946 whole entry, the tested form may be a part): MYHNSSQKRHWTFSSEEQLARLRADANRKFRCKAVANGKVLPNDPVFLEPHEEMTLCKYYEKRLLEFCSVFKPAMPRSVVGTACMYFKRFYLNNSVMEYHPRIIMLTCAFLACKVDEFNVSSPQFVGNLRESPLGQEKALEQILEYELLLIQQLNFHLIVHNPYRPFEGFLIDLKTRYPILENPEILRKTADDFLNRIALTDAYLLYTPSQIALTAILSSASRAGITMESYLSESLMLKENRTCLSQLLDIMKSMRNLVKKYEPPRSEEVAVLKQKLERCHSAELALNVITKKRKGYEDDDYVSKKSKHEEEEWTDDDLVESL
Chain of Cyclin-dependent kinase 7/ cyclin H (P50613 whole entry, the tested form may be a part): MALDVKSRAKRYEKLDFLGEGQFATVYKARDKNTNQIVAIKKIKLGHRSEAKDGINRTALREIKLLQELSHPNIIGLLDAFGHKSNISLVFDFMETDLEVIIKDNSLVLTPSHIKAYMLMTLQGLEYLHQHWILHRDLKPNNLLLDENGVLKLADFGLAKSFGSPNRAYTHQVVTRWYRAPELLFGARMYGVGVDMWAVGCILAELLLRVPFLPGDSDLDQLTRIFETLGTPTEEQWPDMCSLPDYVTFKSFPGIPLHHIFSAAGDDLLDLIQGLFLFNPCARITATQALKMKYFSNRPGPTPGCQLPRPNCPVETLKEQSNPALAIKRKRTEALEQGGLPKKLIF
Method in brief: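 SPR on CDK7/cyclin H dimer, amine-coupled to a CM5 chip at 200–400 RU, with reference flow cells subtracted. Titration was 9-step 2-fold from 20 nM in HEPES pH 7.5, 150 mM NaCl, 0.05% P20, with 70 s contact and 300 s dissociation. Slow off-rate binders were rerun 4-step 3-fold from 10 nM with 1800 s dissociation.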

[8] = target: CDK9/cyclin T1 (Homo sapiens, UniProt P50750); assay: Inhibition of CDK9/cyclin T1 (unknown origin) using 5-FAM-labeled peptide as substrate in presence of ATP by mobility shift assay; type: protein-complex assay; method in brief: as §2
Chain of CDK9/cyclin T1 (O60563 whole entry): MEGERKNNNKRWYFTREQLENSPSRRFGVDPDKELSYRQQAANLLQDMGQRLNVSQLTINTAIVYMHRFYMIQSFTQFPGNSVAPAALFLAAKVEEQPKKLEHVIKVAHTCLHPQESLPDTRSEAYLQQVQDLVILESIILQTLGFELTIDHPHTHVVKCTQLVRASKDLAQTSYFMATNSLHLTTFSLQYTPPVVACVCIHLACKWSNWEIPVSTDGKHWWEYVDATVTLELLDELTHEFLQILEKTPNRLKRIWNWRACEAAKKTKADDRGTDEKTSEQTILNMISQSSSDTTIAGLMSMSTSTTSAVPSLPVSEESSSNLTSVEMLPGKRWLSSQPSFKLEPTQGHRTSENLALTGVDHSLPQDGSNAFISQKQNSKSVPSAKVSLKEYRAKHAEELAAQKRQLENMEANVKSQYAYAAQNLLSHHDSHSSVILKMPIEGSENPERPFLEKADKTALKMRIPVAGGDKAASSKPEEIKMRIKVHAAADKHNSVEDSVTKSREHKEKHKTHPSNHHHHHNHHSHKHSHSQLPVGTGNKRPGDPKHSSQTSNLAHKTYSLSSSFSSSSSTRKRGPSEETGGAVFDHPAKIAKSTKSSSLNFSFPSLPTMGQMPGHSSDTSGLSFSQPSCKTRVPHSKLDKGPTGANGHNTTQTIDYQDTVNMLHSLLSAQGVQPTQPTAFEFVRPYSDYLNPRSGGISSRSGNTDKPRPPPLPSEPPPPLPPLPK
Chain of CDK9/cyclin T1 (P50750 whole entry): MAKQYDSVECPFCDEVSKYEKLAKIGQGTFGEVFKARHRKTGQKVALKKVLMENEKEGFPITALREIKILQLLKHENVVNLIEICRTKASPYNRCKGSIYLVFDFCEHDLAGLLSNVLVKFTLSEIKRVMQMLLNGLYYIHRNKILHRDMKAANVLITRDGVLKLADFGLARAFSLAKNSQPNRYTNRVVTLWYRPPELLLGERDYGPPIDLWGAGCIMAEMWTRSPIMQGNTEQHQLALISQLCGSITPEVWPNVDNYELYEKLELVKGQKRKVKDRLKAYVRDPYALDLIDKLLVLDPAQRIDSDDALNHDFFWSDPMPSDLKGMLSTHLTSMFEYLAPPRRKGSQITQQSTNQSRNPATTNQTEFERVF

[9] = target: CDK12/Cyclin K (Homo sapiens, UniProt Q9NYV4); assay: Inhibition of CDK12/cyclin K (unknown origin) using 5-FAM-labeled peptide as substrate in presence of ATP by mobility shift assay; type: protein-complex assay; method in brief: as §2
Chain of CDK12/Cyclin K (O75909 whole entry): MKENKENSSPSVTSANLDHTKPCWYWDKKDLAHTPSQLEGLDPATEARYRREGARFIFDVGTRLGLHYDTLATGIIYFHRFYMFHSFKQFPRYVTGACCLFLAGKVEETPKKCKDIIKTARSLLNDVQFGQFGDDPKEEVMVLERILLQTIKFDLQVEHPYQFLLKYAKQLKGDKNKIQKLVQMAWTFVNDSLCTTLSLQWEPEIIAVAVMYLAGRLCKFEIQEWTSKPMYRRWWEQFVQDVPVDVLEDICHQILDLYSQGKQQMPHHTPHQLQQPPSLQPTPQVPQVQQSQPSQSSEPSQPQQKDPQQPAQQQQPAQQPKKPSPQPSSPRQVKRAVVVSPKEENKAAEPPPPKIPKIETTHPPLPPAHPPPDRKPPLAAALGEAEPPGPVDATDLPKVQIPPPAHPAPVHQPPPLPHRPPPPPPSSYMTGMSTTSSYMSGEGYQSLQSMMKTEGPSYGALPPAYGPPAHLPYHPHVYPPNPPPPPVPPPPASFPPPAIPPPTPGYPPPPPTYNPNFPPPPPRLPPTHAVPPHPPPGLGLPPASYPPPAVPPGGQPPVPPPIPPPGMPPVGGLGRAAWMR
Chain of CDK12/Cyclin K (Q9NYV4 whole entry): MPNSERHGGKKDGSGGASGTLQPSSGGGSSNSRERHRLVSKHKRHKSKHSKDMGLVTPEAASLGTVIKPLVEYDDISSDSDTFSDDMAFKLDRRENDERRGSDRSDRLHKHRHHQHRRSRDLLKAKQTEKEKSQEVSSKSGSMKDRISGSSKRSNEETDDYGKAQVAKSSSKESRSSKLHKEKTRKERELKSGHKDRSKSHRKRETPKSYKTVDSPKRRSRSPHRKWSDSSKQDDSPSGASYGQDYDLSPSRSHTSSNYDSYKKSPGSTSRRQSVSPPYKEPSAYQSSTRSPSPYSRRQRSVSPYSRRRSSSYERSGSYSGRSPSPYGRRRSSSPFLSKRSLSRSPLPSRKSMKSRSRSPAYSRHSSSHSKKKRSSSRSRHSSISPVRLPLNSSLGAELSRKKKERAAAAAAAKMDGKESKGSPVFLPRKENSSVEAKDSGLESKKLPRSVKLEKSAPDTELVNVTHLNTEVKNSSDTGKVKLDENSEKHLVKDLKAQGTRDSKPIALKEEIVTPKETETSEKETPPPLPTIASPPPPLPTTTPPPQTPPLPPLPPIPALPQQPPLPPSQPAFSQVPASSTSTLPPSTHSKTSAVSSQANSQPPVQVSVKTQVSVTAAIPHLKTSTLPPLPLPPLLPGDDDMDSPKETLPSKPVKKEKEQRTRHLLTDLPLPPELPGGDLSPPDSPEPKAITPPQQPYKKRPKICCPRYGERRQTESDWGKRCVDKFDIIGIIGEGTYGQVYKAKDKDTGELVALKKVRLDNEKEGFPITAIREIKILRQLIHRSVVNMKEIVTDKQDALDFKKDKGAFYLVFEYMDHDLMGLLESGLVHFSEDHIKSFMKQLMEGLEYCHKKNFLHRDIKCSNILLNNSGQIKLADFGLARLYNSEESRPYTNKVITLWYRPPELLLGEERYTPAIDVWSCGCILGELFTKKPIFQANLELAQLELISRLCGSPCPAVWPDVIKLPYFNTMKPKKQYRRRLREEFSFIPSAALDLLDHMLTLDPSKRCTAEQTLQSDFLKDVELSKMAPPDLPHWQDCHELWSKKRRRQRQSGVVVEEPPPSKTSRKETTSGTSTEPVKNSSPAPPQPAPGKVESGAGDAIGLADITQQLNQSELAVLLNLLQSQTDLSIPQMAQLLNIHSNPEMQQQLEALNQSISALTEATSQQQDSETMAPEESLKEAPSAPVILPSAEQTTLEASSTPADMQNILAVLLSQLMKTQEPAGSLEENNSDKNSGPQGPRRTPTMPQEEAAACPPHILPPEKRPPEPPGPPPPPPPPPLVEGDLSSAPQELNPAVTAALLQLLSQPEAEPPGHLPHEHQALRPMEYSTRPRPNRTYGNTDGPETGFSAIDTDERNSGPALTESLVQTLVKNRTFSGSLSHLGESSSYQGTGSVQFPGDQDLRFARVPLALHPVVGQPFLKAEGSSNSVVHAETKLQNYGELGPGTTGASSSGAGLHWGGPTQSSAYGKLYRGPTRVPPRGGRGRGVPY

[10] = Oral bioavailability in CD-1 mouse 5 mg/kg measured upto 24 hrs by LC-MS/MS analysis; type: ADME, organism-based; settings: in vivo; method in brief: as §1
[11] = system: HCC70; assay: Antitumour activity against human HCC70 cells xenografted in BALB/c mouse assessed as tumour growth inhibition at 4 mg/kg, po bid for 21 days measured after 7 days post treatment by vernier caliper method; type: functional, organism-based; settings: time 28.0 day
Method in brief: (§3)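 Female Balb/c nude mice, 6–8 weeks old, implanted subcutaneously with HCC70 cells. At 150–200 mm3 tumours, mice were randomized, 10 per arm. Dosing was by oral gavage for 21 days, then a 7-day observation period: 2 mg/kg QD, or 2.5 or 4 mg/kg BID. Tumour volume was measured by caliper and body weight recorded twice weekly. TGI was calculated from tumour volumes.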

[12] = system: HCC70; assay: Antitumour activity against human HCC70 cells xenografted in po dosed BALB/c mouse assessed as tumour growth inhibition administered twice daily for 21 days measured after 7 days post treatment by vernier caliper method; type: functional, organism-based; settings: dose 2.5-4 mg/kg, time 28.0 day; method in brief: as §3

SMILES: CCc1cnc(N[C@H]2CCCNC2)nc1-c1c[nH]c2c(S(C)(=O)=O)c(C#N)ccc12
CL free [1]: 23.6 L/h/kg | Papp A→B [2]: 11.2 nm/s | CLint scaled [3]: 5.34 L/h/kg | logD [4]: 0.49 | IC50 [5]: 1640 nM | EC50 [6]: 287 nM | Kd [7]: 0.15 nM | IC50 [8]: 907 nM | IC50 [9]: 215 nM

SMILES: CS(=O)(=O)c1c(C#N)ccc2c(-c3nc(N[C@H]4CCCNC4)ncc3C(F)(F)F)c[nH]c12
bioavailability [10]: 5% | CL free [1]: 22.1 L/h/kg | Papp A→B [2]: 18.6 nm/s | CLint scaled [3]: < 2.28 L/h/kg | logD [4]: 1.05 | IC50 [5]: 284 nM | EC50 [6]: 15 nM | Kd [7]: 0.08 nM | IC50 [8]: 60 nM | IC50 [9]: 33 nM

SMILES: CCc1cnc(N[C@H]2CCCNC2)nc1-c1c[nH]c2ccccc12
bioavailability [10]: 2% | CL free [1]: 28.4 L/h/kg | Papp A→B [2]: 4.9 nm/s | CLint scaled [3]: 6.42 L/h/kg | logD [4]: 1.29 | IC50 [5]: 923 nM | EC50 [6]: 230 nM | Kd [7]: 0.4 nM | IC50 [8]: 430 nM | IC50 [9]: 135 nM

SMILES: Cc1noc(C)c1-c1ccc2c(-c3nc(N[C@H]4CCCNC4)ncc3C(F)(F)F)c[nH]c2n1.Cl
Activity [11]: Active | bioavailability [10]: 36% | CL free [1]: 42.7 L/h/kg | Papp A→B [2]: 46.2 nm/s | CLint scaled [3]: < 2.28 L/h/kg | logD [4]: 2.6 | IC50 [5]: 189 nM | EC50 [6]: 9 nM | Kd [7]: 0.03 nM | IC50 [8]: 90 nM | IC50 [9]: 75 nM | Activity [12]: Dose-Dependent Effect

SMILES: Cc1noc(C)c1-c1ccc2c(-c3nc(N[C@H]4CCCNC4)ncc3C(F)(F)F)c[nH]c2c1
bioavailability [10]: 16% | CL free [1]: 30.8 L/h/kg | Papp A→B [2]: 16.3 nm/s | CLint scaled [3]: 9 L/h/kg | logD [4]: 2.71 | IC50 [5]: 460 nM | Kd [7]: 0.1 nM | IC50 [8]: 138 nM | IC50 [9]: 112 nM

SMILES: CP(C)(=O)c1cccc2c(-c3nc(N[C@H]4CCCNC4)ncc3C(F)(F)F)c[nH]c12
bioavailability [10]: 3% | CL free [1]: 4.38 L/h/kg | Papp A→B [2]: 10.2 nm/s | CLint scaled [3]: < 2.28 L/h/kg | logD [4]: 0.78 | IC50 [5]: 414 nM | EC50 [6]: 0.2 nM | Kd [7]: 0.08 nM | IC50 [8]: 286 nM | IC50 [9]: 102 nM

SMILES: N#Cc1ccc2c(-c3nc(N[C@H]4CCCNC4)ncc3C(F)(F)F)c[nH]c2c1
bioavailability [10]: 43% | CL free [1]: 39.4 L/h/kg | Papp A→B [2]: 46.3 nm/s | CLint scaled [3]: 3.72 L/h/kg | logD [4]: 2.28 | IC50 [5]: 347 nM | EC50 [6]: 36 nM | Kd [7]: 0.09 nM | IC50 [8]: 86 nM | IC50 [9]: 60 nM

SMILES: CC1(C)CNC[C@@H](Nc2ncc(C(F)(F)F)c(-c3c[nH]c4c(P(C)(C)=O)c(C#N)ccc34)n2)C1
bioavailability [10]: 28% | CL free [1]: 35.8 L/h/kg | Papp A→B [2]: 33.2 nm/s | CLint scaled [3]: 9.84 L/h/kg | logD [4]: 2.7 | IC50 [5]: 771 nM | EC50 [6]: 1 nM | Kd [7]: 0.06 nM | IC50 [8]: 572 nM | IC50 [9]: 156 nM

SMILES: CS(=O)(=O)c1ccc2c(-c3nc(N[C@H]4CCCNC4)ncc3C(F)(F)F)c[nH]c2c1
CL free [1]: 43.7 L/h/kg | Papp A→B [2]: 8.6 nm/s | CLint scaled [3]: < 2.28 L/h/kg | logD [4]: 1.31 | IC50 [5]: 299 nM | EC50 [6]: 89 nM | Kd [7]: 0.1 nM | IC50 [8]: 133 nM | IC50 [9]: 69 nM

Now those with a lower IC50 [5], led by results:

CLint scaled [3]: 6.96 L/h/kg | logD [4]: 2.48 | IC50 [5]: 128 nM | Kd [7]: 0.34 nM | IC50 [8]: 71 nM | IC50 [9]: 95 nM
SMILES: CC1(C)CC[C@H](Nc2ncc(C(F)(F)F)c(-c3c[nH]c4ccccc34)n2)CN1

bioavailability [10]: 39% | CL free [1]: 27.4 L/h/kg | Papp A→B [2]: 52.6 nm/s | CLint scaled [3]: 6.54 L/h/kg | logD [4]: 1.78 | IC50 [5]: 102 nM | Kd [7]: 0.33 nM | IC50 [8]: 23 nM | IC50 [9]: 29 nM
SMILES: Clc1cnc(N[C@H]2CCCNC2)nc1-c1c[nH]c2ccccc12
EC50 [6]: 40 nM

bioavailability [10]: 49% | CL free [1]: 18.5 L/h/kg | Papp A→B [2]: 32.8 nm/s | CLint scaled [3]: < 2.28 L/h/kg | logD [4]: 1.33 | IC50 [5]: 78 nM | Kd [7]: 0.07 nM | IC50 [8]: 32 nM | IC50 [9]: 15 nM
SMILES: CS(=O)(=O)c1cccc2c(-c3nc(N[C@H]4CCCNC4)ncc3C(F)(F)F)c[nH]c12
EC50 [6]: 14 nM

bioavailability [10]: 40% | CL free [1]: 88.62 L/h/kg | CLint scaled [3]: 7.2 L/h/kg | logD [4]: 3.07 | IC50 [5]: 52 nM | Kd [7]: 0.21 nM | IC50 [8]: 41 nM | IC50 [9]: 36 nM
SMILES: CC1(C)CNC[C@@H](Nc2ncc(C(F)(F)F)c(-c3c[nH]c4ccccc34)n2)C1

bioavailability [10]: 100% | CL free [1]: 34.1 L/h/kg | Papp A→B [2]: 111 nm/s | CLint scaled [3]: 7.62 L/h/kg | logD [4]: 2.02 | IC50 [5]: 42 nM | Kd [7]: 0.15 nM | IC50 [8]: 21 nM | IC50 [9]: 24 nM
SMILES: FC(F)(F)c1cnc(N[C@H]2CCCNC2)nc1-c1c[nH]c2ccccc12
EC50 [6]: 11 nM
